According to ChEMBL document CHEMBL4765328 (Eur J Med Chem, 2020):
pIC50: −log10 of the molar value. Active and inactive are the calls of the source. The rule behind the calls is not given here.

Key:
[1] = test system: HeLa; assay: Downregulation of BubR1 expression in human HeLa cells at 10 nM after 24 hrs by Western blot analysis; type: functional, cell-based
In short: (§1)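 HeLa cells treated 24 or 48 h, then washed in cold PBS and lysed in 0.1% Triton X-100/RNase A at 0 °C. Lysates were cleared at 15,000 x g. 10 µg protein was run on SDS-PAGE and blotted to PVDF, blocked in 5% BSA, and probed 2 h at room temperature with primary antibodies. HRP secondary and ECL detection followed; β-actin reprobe served as loading control.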

[2] = test system: HeLa; assay: Induction of apoptosis in human HeLa cells assessed as early apoptotic cells at 10 nM measured after 24 hrs by Annexin V-FITC/propidium iodide staining based flow cytometry (reference value: 2.1 %); type: functional
[3] = test system: HeLa; assay: Induction of apoptosis in human HeLa cells assessed as reduction in mcl-1 protein expression at 10 nM after 24 hrs by Western blot analysis; type: functional, cell-based
[4] = test system: HeLa; assay: Induction of mitochondrial membrane potential loss in human HeLa cells assessed as cells with depolarized mitochondrial membrane at 10 nM after 24 hrs by JC-1 dye-based flow cytometric analysis (reference value: 5.7 %); type: functional
[5] = test system: HeLa; assay: Induction of apoptosis in human HeLa cells assessed as increase in bcl-2 phosphorylation at 10 nM after 24 hrs by Western blot analysis; type: functional, cell-based; in short: as §1
[6] = test system: HL-60; assay: Antiproliferative activity against human HL-60 cells assessed as inhibition of cell growth; type: functional, cell-based
In short: (§2)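 Growth inhibition of cancer cell lines read from dose-response curves; IC50 as mean ± SEM of at least three independent experiments.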

[7] = test system: Jurkat; assay: Potency index, ratio of CA-4 IC50 to compound IC50 for human Jurkat cells assessed as inhibition of cell growth; type: functional
[8] = test system: HeLa; assay: Induction of apoptosis in human HeLa cells assessed as necrotic cells at 10 nM measured after 48 hrs by Annexin V-FITC/propidium iodide staining based flow cytometry (reference value: 2.26 %); type: functional
[9] = test system: HeLa; assay: Induction of apoptosis in human HeLa cells assessed as increase in PARP cleavage at 10 nM after 48 hrs by Western blot analysis; type: functional, cell-based; in short: as §1
[10] = test system: HeLa; assay: Induction of apoptosis in human HeLa cells assessed as early apoptotic cells at 10 nM measured after 48 hrs by Annexin V-FITC/propidium iodide staining based flow cytometry (reference value: 2.1 %); type: functional
[11] = test system: HeLa; assay: Downregulation of MAD-2 expression in human HeLa cells at 10 nM after 24 hrs by Western blot analysis; type: functional, cell-based; in short: as §1
[12] = test system: HeLa; assay: Induction of microtubule network depolymerization in human HeLa cells assessed as appearance of disorganised microtubules at 50 nM after 24 hrs by immunofluorescence staining based confocal microscopic analysis; type: cell-based
In short: (§3)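 HeLa cells treated 24 h at 10, 50 or 100 nM. They were then fixed in cold 4% formaldehyde for 15 min and stained with anti-β-tubulin for 2 h at room temperature. Alexa 488 secondary and DAPI counterstain followed; imaged by confocal microscopy at 20X.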

[13] = Cytotoxicity against mouse E0771 cells assessed as cell growth inhibition after 72 hrs by MTT assay; type: functional; settings: EO771
[14] = Cytotoxicity against human PBL assessed as inhibition of cell growth; type: cell-based; settings: peripheral blood lymphocytes (PBL)
In short: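 Peripheral blood lymphocytes from healthy donors, tested either unstimulated or stimulated with PHA; DMSO ≤0.25% final. Values are mean ± SEM of three separate experiments.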

[15] = Antitumor activity mouse E0771 cells implanted in C57BL/6 mouse assessed as reduction tumor mass at 5 mg/kg, ip administered every other day relative to control; type: functional, EO771; set-up: scale not given: the % may be the effect or the level left
In short: (§4)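 Seven-week-old female C57BL/6 mice received 4 x 10^5 E0771 cells orthotopically in the mammary fat pad and were randomized once tumors were palpable. Dosing was ip every other day at 5 or 15 mg/kg, with DMSO vehicle in 100 µL. Caliper volume was V=(D×d²)/2, and tumor weight was taken at endpoint; n=5/group. Analysis used two-way ANOVA with Bonferroni.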

[16] = test system: SEM cells; assay: Antiproliferative activity against human SEM cells assessed as inhibition of cell growth; type: functional, cell-based
In short: (§5)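 Compounds from 10 mM DMSO stocks; final DMSO ≤0.25%. Growth inhibition of cancer cell lines read from dose-response curves; IC50 as mean ± SEM of at least three independent experiments.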

[17] = test system: HeLa; assay: Induction of apoptosis in human HeLa cells assessed as late apoptotic cells at 10 nM measured after 24 hrs by Annexin V-FITC/propidium iodide staining based flow cytometry (reference value: 6.07 %); type: functional
[18] = test system: HUVEC; assay: Antivascular activity against HUVEC assessed as effect on meshes area in preformed capillary like tube network at 10 nM incubated for 1 hr by imaging analysis; type: functional, cell-based; settings: Homo sapiens
In short: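 HUVECs used at passages 1–6 in M200 with low-serum growth supplement. 6 x 10^4 cells seeded on gelled Matrigel (37 °C, 30 min) and left 6 h to form tubes. Preformed networks then treated 1 h at 10 or 100 nM and photographed at five fields per well. Image analysis gave segment length, mesh area and number, covered area and branch points; three independent experiments.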

[19] = test system: HL-60; assay: Potency index, ratio […] for human HL-60 cells assessed as inhibition of cell growth; type: functional
[20] = Antitumor activity mouse E0771 cells implanted in C57BL/6 mouse assessed as reduction tumor mass at 15 mg/kg, ip administered every other day relative to control; type: functional, EO771; set-up: scale not given: the % may be the effect or the level left; in short: as §4
[21] = test system: Jurkat; assay: Antiproliferative activity against human Jurkat cells assessed as inhibition of cell growth; type: functional, cell-based; in short: as §5
[22] = species: Bos taurus; assay: Inhibition of [3H]colchicine binding to bovine brain tubulin at 0.5 uM relative to control; type: tissue-based
In short: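 [3H]colchicine binding to purified tubulin, with tubulin at 0.5 µM and colchicine at 5 µM. Compounds tested at 5 and 0.5 µM. CA-4 was run in contemporaneous experiments for comparison.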

[23] = test system: HeLa; assay: Induction of apoptosis in human HeLa cells assessed as increase in cleavage of caspase 9 at 10 nM after 24 hrs by Western blot analysis; type: functional, cell-based; in short: as §1
[24] = Cytotoxicity against normal human astrocytes assessed as inhibition of cell growth; type: cell-based, Astrocyte
[25] = test system: HeLa; assay: Induction of mitochondrial membrane potential loss in human HeLa cells assessed as cells with polarized mitochondrial membrane at 10 nM after 48 hrs by JC-1 dye-based flow cytometric analysis (reference value: 94.3 %); type: functional
[26] = test system: HeLa; assay: Downregulation of MAD-2 expression in human HeLa cells at 10 nM after 48 hrs by Western blot analysis; type: functional, cell-based; in short: as §1
[27] = test system: HeLa; assay: Induction of apoptosis in human HeLa cells assessed as necrotic cells at 10 nM measured after 24 hrs by Annexin V-FITC/propidium iodide staining based flow cytometry (reference value: 2.26 %); type: functional
[28] = test system: HT-29; assay: Antiproliferative activity against human HT-29 cells assessed as inhibition of cell growth; type: functional, cell-based; in short: as §2
[29] = test system: HeLa; assay: Induction of microtubule network depolymerization in human HeLa cells assessed as appearance of disorganised microtubules at 10 nM after 24 hrs by immunofluorescence staining based confocal microscopic analysis; type: cell-based; in short: as §3
[30] = test system: EO771; assay: Antitumor activity against mouse E0771 cells implanted in ip dosed C57BL/6 mouse assessed as reduction tumor growth administered every other day; type: functional, organism-based; settings: dose 5-15 mg/kg; in short: as §4
[31] = test system: HeLa; assay: Induction of microtubule network depolymerization in human HeLa cells assessed as appearance of disorganised microtubules at 100 nM after 24 hrs by immunofluorescence staining based confocal microscopic analysis; type: cell-based; in short: as §3

pIC50 [6]: 8.57
pIC50 [21]: 9.55
inhibition [22]: 86%
pIC50 [28]: 8.68
Structure (SMILES): CCOc1ccc2c(C(=O)c3cc(OC)c(OC)c(OC)c3)c(N)oc2c1
Activity [1]: Active
Activity [2]: 6.72%
Activity [3]: Active
Activity [4]: 24.3%
Activity [5]: Active
Ratio IC50 [7]: 3
Activity [8]: 21.63%
Activity [9]: Active
Activity [10]: 23.53%
Activity [11]: Active
Activity [12]: Active
GI50 [13]: 15.6 nM
GI50 [14]: 8700 nM
Activity [15]: 16.9%
pIC50 [16]: 9.51
Activity [17]: 14.05%
Activity [18]: Active
Ratio IC50 [19]: 3
Activity [20]: 45.7%
Activity [23]: Active
GI50 [24]: > 10000 nM
Activity [25]: 45.3%
Activity [26]: Active
Activity [27]: 14.77%
Activity [29]: Active
Activity [30]: Dose-dependent effect
Activity [31]: Active
